PglD inh: C. jejuni PglD acetyltransferase inhibitors, primary screen, biochemical, DTNB colorimetric, single point; UDP-N-acetylbacillosamine N-acetyltransferase PglD (Campylobacter jejuni); purified PglD enzyme, DTNB colorimetric CoA detection; inhibition, % at 12.5 µM; 0.098% of 360,000 active; in the data active means inhibition above about 16%, passing the limit was not always enough; inconclusive means no clear call, values can overlap the other calls
rRNA inh HTS: reduced GFP signal of wild-type E. coli, primary screen, bacterial rRNA inhibitor project, GFP/RFP fluorescence, OD600, single point; E. coli WT GFP vs humanized-ribosome RFP mutants, 24 h; hits give low values; DMSO median 0, no signal -100; GFP signal change (wild-type ribosome), % (no concentration beside the values); AID 720706, 2013; 1.6% of 350,000 active;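 active means significant combined selectivity score with lowered wild-type GFP, culture density cut under 30%, mutant RFP and density less affected; inactive means any of these conditions unmet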
PGC1a acetyl inh: inhibitors of PGC1a acetylation signal, primary screen, cell-based, U2OS, AlphaScreen, inhibitor mode; AlphaScreen anti-acetyl-lysine; with virally co-expressed GCN5 acetyltransferase; inhibition, % at 15.6 µM; 0.17% of 350,000 active;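 active means every replicate shows inhibition of at least 40%; inconclusive means mean inhibition at least 40% but some replicate below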;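 further: 0% = neutral control wells and 100% = positive control wells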
Cneo AK release: Cryptococcus neoformans cell lysis inducers, primary screen, AK release luminescence, single concentration; 0.2% of 360,000 active; C. neoformans lysis, adenylate kinase release luminescence, 4 h; normalised: neutral wells 0, clomiphene wells 100; lysis activity, % at 15 µM;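 active means mean lysis activity across replicates of at least 80%, whatever share of replicates individually reach that level; inactive means mean lysis activity below 80%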
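Test system: log-phase Cryptococcus neoformans yeast cells; Quantity: yeast cell density of 5 × 10^6 cells/mL; Buffer or medium: YPD; Doses: single compound concentration per well; Timing: 4 h at 37 °C static, read 1 h later; Measured by: AK luminescence; Read-out basis: lysis from increased AK signal; Control set: Clomiphene as positive control.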
FGF22 binding: binders of human FGF22 protein, primary screen, FGF22 synaptogenesis inhibitor project, biophysical, thermal shift, single point; recombinant FGF22 thermal shift, SYPRO orange fluorescence; percent of sucrose octasulfate shift, DMSO zero; activity (Tm shift, normalised), % at 9.99 µM; 1.5% of 340,000 active; AID 651658, 2012;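 active means mean Tm shift, scaled 0 neutral to 100 positive control, at about 1.3% or above, every replicate too, limit read from the data; inconclusive means no clear call, values can overlap the other calls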
Target sequence (Q9HCT0 whole entry, looked up): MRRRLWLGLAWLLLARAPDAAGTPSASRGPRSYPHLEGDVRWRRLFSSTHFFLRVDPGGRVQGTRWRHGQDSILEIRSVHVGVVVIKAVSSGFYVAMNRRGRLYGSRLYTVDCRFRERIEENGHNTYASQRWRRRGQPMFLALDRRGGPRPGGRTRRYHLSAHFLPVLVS
Vif imaging: HIV Vif self-association inhibitors, primary screen, imaging, HEK293T, single point; HEK293T cells, Vif self-association by quenched fluorescence, 24 h; inhibition, % at 7.49 µM; 0.35% of 340,000 active; AID 602346, 2012; in the data active means inhibition above about 50%, passing the limit was not always enough; inconclusive means no clear call, values can overlap the other calls; inactive means below about 31%
Active calls of the source: *; u = inconclusive; x = not tested or not shown. Shown are actives, neighbours in structure and some others; about 2.9% of the full set was active somewhere.

SMILES	PglD inh	rRNA inh HTS	PGC1a acetyl inh	Cneo AK release	FGF22 binding	Vif imaging
CC(C)NC(=O)Nc1ccc2c(c1)C(=O)N([C@@H](C)CO)C[C@H](C)[C@H](CN(C)C(=O)c1ccncc1)OCCCC[C@@H](C)O2	1	3	-5	1	0	x
CC(C)c1cn(CC[C@@H]2CC[C@H](NC(=O)C3CCC3)[C@H](CO)O2)nn1	16	1	4	-2	0	x
C[C@H](CO)N1C[C@H](C)[C@H](CN(C)C(=O)Nc2ccccc2)Oc2c(NC(=O)Nc3ccccc3)cccc2C1=O	1	-10	3	-12	0	x
COc1ccc(OC)c(NC(=O)c2cc3ccccc3cc2OC)c1	3	-22	x	-1	0	51*
O=C(C[C@H]1C[C@H]2c3cc(NC(=O)Nc4ccccc4F)ccc3O[C@H]2[C@@H](CO)O1)NC1CCCC1	1	-3	-11	0	0	x
S=C(S)N1CCCC1	3	x	-7	4	0	75*
CCCC(C)C(=O)Nc1ccc(S(N)(=O)=O)cc1 (stereo not given)	x	5	6	x	x	3
CCC(=O)Nc1ccc2c(c1)C(=O)N(C)C[C@H](OC)[C@H](C)CN(C(=O)COC)[C@H](C)CO2	2	1	5	0	0	x
C[C@@H](O)C#Cc1ccc([C@@H]2[C@H]3CN(CC4CC4)CCCCN3[C@H]2CO)cc1	3	-2	7	115*	0	x
COc1ccc(N2CCN(Cc3nc(Cc4cccc(F)c4)no3)C(C)C2)cc1 (stereo not given)	1	-23*	x	-4	x	-5
O=C(Nc1ccc(S(=O)(=O)N2CCCC2)cc1)c1ccc(OCC2CCCO2)cc1 (stereo not given)	2	-20*	2	2	41	-13
CCc1nnc(NC(=O)CSc2nc3[nH]ncc3c(=O)[nH]2)s1	-5	x	x	0	44*	-12
CCNc1c([N+](=O)[O-])c(=O)n(CC)c2ccccc12	-1	-33*	0	0	0	8
O=C(CSc1nnnn1C1CCCCC1)N1CCCC1	-4	5	8	-1	0	0
Cc1[nH]c2ccccc2c1CCNC(=O)c1c(N)no[n+]1[O-]	x	-21*	-3	x	0	-6
CCOc1ccc(NC(=O)CN(C)C(=O)c2cc(S(=O)(=O)N3CCCCC3)ccc2C)cc1OCC	3	4	6	-1	0	-3
Nc1ccccc1-c1nnc(SCC(=O)Nc2ccccc2OC(F)F)[nH]c1=O	1	-12	-10	-1	43*	15
O=C(C1CC1)N1C[C@@H]2N[C@H](C1)C2c1ccc(-c2ccccc2F)cc1 (stereo not given in full)	x	-4	-17	x	x	x
CS(=O)(=O)Nc1ccc2c(c1)[C@H]1C[C@@H](CC(=O)N3CCCCC3)O[C@H](CO)[C@H]1O2	1	4	4	0	0	x
CO[C@@H]1CN(C)C(=O)c2cc(NC(C)=O)ccc2OC[C@H](C)N(C(=O)C2CCCCC2)C[C@H]1C	x	1	x	x	x	x
COc1ccc(NC(=O)/C=C/c2ccc(C)o2)cc1S(=O)(=O)N1CCOCC1	x	15	x	x	0	-3
Cc1cccc(Nc2nnc(SC/C(O)=C(\C#N)c3nc4ccccc4[nH]3)s2)c1C	-3	x	-5	-3	x	1
COc1ccc(/C=C/C(=O)NCCNC(=O)c2ccccc2)cc1OC	0	-22*	-10	0	0	1
Cc1cc(C)c(C)c(S(=O)(=O)NCC(=O)O)c1C	-5	x	-1	1	x	24
CNC(=O)C[C@@H]1CC[C@@H]2[C@@H](COc3ccc(NC(=O)c4ccccc4Cl)cc3C(=O)N2C)O1	3	1	2	1	0	x
SMILES	PglD inh	rRNA inh HTS	PGC1a acetyl inh	Cneo AK release	FGF22 binding	Vif imaging
CC(OC(=O)c1oc2ccccc2c1COc1ccccc1)C(=O)NC(N)=O (stereo not given)	x	11	-18	x	43*	-16
O=C(O)c1ccc(N/N=C/c2cn(Cc3ccccc3F)c3ccccc23)cc1	3	-35*	-6	1	0	-13
Cc1cc(C)c(S(=O)(=O)N2CCN(C(=O)c3cccs3)CC2)c(C)c1	1	-32	x	3	43*	-15
Cn1c(SCC(=O)N2CCCC2=O)nnc1-c1ccccc1F	-1	28	5	4	43*	-4
O=C(c1ccc2c(c1)OCO2)N1C[C@H]2[C@@H](c3ccccc31)[C@H](CO)N2Cc1cccnc1	0	1	3	0	-1	x
Cc1cccc(Nc2nc(-c3ccc4c(c3)OCCO4)cs2)c1	-2	x	0	-8	x	0
Cn1c(=O)c2nc3ccccc3nc2n(C)c1=O	-1	-7	-2	3	43*	1
O=C1NC[C@H](CCCCN2C[C@H](Cc3ccccc3)N(CC3CCCCC3)C(=O)C2=O)N(CCc2ccc(O)cc2)C1=O	x	-21*	x	x	0	x
O=C(COc1ccccc1)Nc1ccc2c(c1)C(=O)N(CC1CCCO1)C2=O (stereo not given)	2	1	x	-7	0	-2
C[C@@H]1CC=CC[C@@H](c2ccccc2)NC(=O)[C@H](Cc2ccccc2)N(C)C(=O)c2ccccc2O1 (mixture of isomers)	x	-5	x	x	x	x
CCOC(=O)[C@@H]1[C@H]2COc3ccccc3[C@@H]2N2C(=O)N(c3ccc(Cl)cc3)C(=O)[C@]12C	0	0	1	0	44*	0
CCC(=O)N(C)C[C@@H]1Oc2ncc(-c3ccc(C)cc3)cc2C(=O)N([C@H](C)CO)C[C@@H]1C	3	1	0	0	0	x
CCCS(=O)(=O)c1cnc(C2COc3ccccc3O2)nc1N (stereo not given)	8	11	x	-5	0	80*
Cc1cc(NS(=O)(=O)c2ccc(NC(=S)NC(=O)c3ccc(Cl)cc3Cl)cc2)no1	2	x	-20	-2	x	-16
Cc1ccc(S(=O)(=O)N2CC[C@@H]3[C@H](CO)Nc4ccc(-c5ccccc5F)cc4[C@@H]32)cc1	3	0	-14	90*	0	x
CCOC(=O)C1=C(C)N(C)C(=S)NC1c1cccc(Cl)c1Cl (stereo not given)	0	-24*	x	3	0	2
Cc1noc(C)c1NC(=O)Nc1ccc2c(c1)CC(=O)N([C@H](C)CO)C[C@H](C)[C@@H](CN(C)Cc1ccc(Oc3ccccc3)cc1)O2	-4	-5	-1	0	0	x
C1CCN(C2CCN(c3nc4nonc4nc3N3CCSCC3)CC2)C1	x	x	x	x	43*	5
O=C1/C(=C/c2ccncc2)CCC/C1=C\c1ccncc1	-3	-10	78*	-9	0	-1
COc1ccc2c3c(n(C)c2c1)[C@@H](CO)N(C(=O)c1ccncc1)CC31CCN(S(C)(=O)=O)CC1	x	1	2	x	0	x
C=C(C)Cn1c2ccc(NC(=S)NCc3ccccc3F)cc2c(=O)n1C	5	-23*	x	0	0	25

Screening data: PubChem, Broad Institute
